Holding throughout (assay type): functional
Test [1] is described as follows: Inhibition of lipopolysaccharide TNFalpha production in human PMNC at 0.3 ug/mL by ELISA. Summed up: (§1)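 Cytokine (IL-1β, IL-2, IL-4, TNF) concentrations were measured directly by ELISA in the culture supernatants. The paper attributes the cytokines to macrophages in the culture.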
Test [2] can be described thus: Inhibition of lipopolysaccharide IL2 production in human PMNC at 0.3 ug/mL by ELISA. Summed up: as §1
In general terms: An ELISA detects its analyte on a solid surface through an enzyme-linked reagent.

Test [3] in a line: Inhibition of lipopolysaccharide IL4 production in human PMNC at 0.3 ug/mL by ELISA. The method in brief: as §1
The nature of test [4]: Inhibition of lipopolysaccharide IL1-beta production in human PMNC at 0.3 ug/mL by ELISA. The method in brief: as §1

SMILES strings stand for the structures.

Usually inhibition stands for the drop in the measured response relative to a control, in per cent.

For the molecule `C[C@]12C=CC(=O)C=C1CC[C@@H]1[C@@H]2[C@@H](O)C[C@@]2(C)[C@H]1CC[C@]2(O)C(=O)CO` [PREDNISOLONE], the inhibition at 0.3 µg/mL is 47.9% in test [1], 30.6% in test [2], 40.7% in test [3] and 24.8% in test [4].

The values are drawn from ChEMBL document CHEMBL1150167, “Sesquiterpenes from Ferula penninervis” (2002).
